Calls of active or inactive are those of the source. No cut-off for these calls is given here.
Assays:
[1] = tested on: SK-MEL-28; assay: Induction of apoptosis in human SK-MEL-28 cells assessed as increase in late apoptotic cells at 0.1 to 1 uM after 48 hrs by Annexin V-FITC/propidium iodide staining-based flow cytometry; format: functional, cell-based
In short: (§1)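 After adhesion, 1 × 10⁴ cells/well were exposed for 48 h with medium control and 0.1% DMSO vehicle. Cells washed with PBS, trypsinized and centrifuged (600 × g, 10 min). Stained with FITC-Annexin V (1:100 in binding buffer, 30 min) and propidium iodide, then read by flow cytometry for apoptotic, late apoptotic and necrotic fractions; three independent assays.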

[2] = tested on: SK-MEL-28; assay: Induction of apoptosis in human SK-MEL-28 cells at 0.1 to 1 uM after 48 hrs by Annexin V-FITC/propidium iodide staining-based flow cytometry; format: functional, cell-based; in short: as §1
[3] = tested on: HUVEC; assay: Induction of apoptosis in HUVEC at 0.1 to 1 uM after 48 hrs by Annexin V-FITC/propidium iodide staining-based flow cytometry; format: cell-based; details: human; in short: as §1
[4] = tested on: SK-MEL-28; assay: Cytotoxicity against human SK-MEL-28 cells assessed as impairment in cell metabolism at 0.1 to 1 uM after 24 to 48 hrs by MTT assay; format: functional, cell-based
In short: (§2)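 Cells maintained in […] with 10% FBS at 37 C, 5% CO2. 1 × 10³ cells/well plated, allowed 24 h adhesion, then treated in medium for 14, 24 or 48 h; vehicle 0.1% DMSO, 10% DMSO positive control. MTT converted to formazan, dissolved in DMSO, read at 570 nm. Expressed as % of untreated (RPMI-only) control; mean of three independent assays.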

[5] = tested on: HUVEC; assay: Induction of apoptosis in HUVEC assessed as increase in necrotic cells at 0.1 to 1 uM after 48 hrs by Annexin V-FITC/propidium iodide staining-based flow cytometry; format: cell-based; details: human; in short: as §1
[6] = tested on: SK-MEL-28; assay: Induction of mitochondrial membrane potential depolarization in human SK-MEL-28 cells at 0.1 to 1 uM after 48 hrs by JC-1 staining based flow cytometry; format: functional, cell-based
In short: (§3)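 1 × 10⁴ cells/well exposed 48 h after adhesion; medium control and 0.1% DMSO vehicle. Washed, stained with JC-1 for 30 min at 37 C, 5% CO2, then trypsinized and run on flow cytometry, 10,000 events; excitation 488 nm, emission 529 and 590 nm. Valinomycin positive control. Output: green-to-red mean fluorescence ratio; two independent assays.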

[7] = tested on: SK-MEL-28; assay: Cytotoxicity against human SK-MEL-28 cells assessed as reduction in cell proliferation at 0.1 to 1 uM after 14 to 48 hrs by trypan blue staining based haemocytometer method; format: functional
In short: (§4)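 1 × 10⁴ cells/well in […] plus 10% FBS, treated after adhesion for 14, 24 or 48 h alongside medium control, 0.1% DMSO vehicle and 10% DMSO positive control. Cell number counted by trypan blue exclusion under optical microscopy; three independent assays.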

[8] = tested on: HUVEC; assay: Cytotoxicity against HUVEC assessed as reduction in cell proliferation at 0.1 to 1 uM after 14 to 48 hrs by trypan blue staining based haemocytometer method; details: human; in short: as §4
[9] = tested on: HUVEC; assay: Cytotoxicity against HUVEC assessed as impairment in cell metabolism at 0.1 to 1 uM after 24 to 48 hrs by MTT assay; format: ADME, cell-based; details: human; in short: as §2
[10] = tested on: HUVEC; assay: Induction of apoptosis in HUVEC assessed as increase in late apoptotic cells at 0.1 to 1 uM after 48 hrs by Annexin V-FITC/propidium iodide staining-based flow cytometry; format: cell-based; details: human; in short: as §1
[11] = tested on: HUVEC; assay: Induction of mitochondrial membrane potential depolarization in HUVEC at 0.1 to 1 uM after 48 hrs by JC-1 staining based flow cytometry; format: cell-based; details: human; in short: as §3
[12] = tested on: SK-MEL-28; assay: Induction of apoptosis in human SK-MEL-28 cells assessed as increase in necrotic cells at 0.1 to 1 uM after 48 hrs by Annexin V-FITC/propidium iodide staining-based flow cytometry; format: functional, cell-based; in short: as §1
[13] = tested on: SK-MEL-28; assay: Induction of mitochondrial membrane potential depolarization in human SK-MEL-28 cells at 200 uM after 24 hrs by JC-1 staining based flow cytometry; format: functional, cell-based
In short: (§5)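 Cells were kept in […] with 10% FBS at 37 C and 5% CO2. They were plated at 1 × 10⁴ cells/well and treated after adhesion. They were then PBS-washed and stained with JC-1 ([…]) for 30 min at 37 C, then trypsinized and centrifuged. Flow cytometry acquired 10,000 events (excitation 488 nm, emission 529/590 nm). Read-out was the ratio of mean green to red fluorescence, from two independent assays.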

[14] = tested on: HUVEC; assay: Induction of mitochondrial membrane potential depolarization in HUVEC at 200 uM after 24 hrs by JC-1 staining based flow cytometry; format: cell-based; details: human; in short: as §5

| Compound | Activity [1] | Activity [2] | Activity [3] | Activity [4] | Activity [5] | Activity [6] | Activity [7] | Activity [8] | Activity [9] | Activity [10] | Activity [11] | Activity [12] | Activity [13] | Activity [14] |
| --- | --- | --- | --- | --- | --- | --- | --- | --- | --- | --- | --- | --- | --- | --- |
| COC(=O)[C@H](Cc1ccc(O)c(-c2ccc(OC)cc2)c1)NC(=O)[C@H](Cc1ccc(O)c(-c2ccc(OC)cc2)c1)NC(=O)OC(C)(C)C | inactive | inactive | Non-toxic | Active | Non-toxic | inactive | Active | Non-toxic | Non-toxic | Non-toxic | Non-toxic | inactive | – | – |
| CC(C)[C@@H]1NC(=O)[C@H](C)OC(=O)[C@@H](C(C)C)NC(=O)[C@@H](C(C)C)OC(=O)[C@H](C(C)C)NC(=O)[C@H](C)OC(=O)[C@@H](C(C)C)NC(=O)[C@@H](C(C)C)OC(=O)[C@H](C(C)C)NC(=O)[C@H](C)OC(=O)[C@@H](C(C)C)NC(=O)[C@@H](C(C)C)OC1=O [VALINOMYCIN] | – | – | – | – | – | – | – | – | – | – | – | – | Active | Toxic |
